According to ChEMBL document CHEMBL1135888, “Synthesis of new covalently bound kappa-carrageenan-AZT conjugates with improved anti-HIV activities” (J Med Chem, 2002):
“And” between values parts separate entries of the source, which are not always exact repeats. Equal values may be shown once.

Experiments:
MT4 [1] = assay: Concentration required to inhibit the cytopathicity of HIV-1 strain BRU by 50% in MT-4 cells (expressed in AZT equivalent); type: functional, cell-based; settings: Homo sapiens
In short: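 MT-4 cells (3 × 10⁵), cultured in RPMI/10% FCS, were pretreated with compound for 1 h at 37 °C. Cells were then infected with HIV-1 BRU (MOI 0.1 CCID/cell) for 1 h, washed three times and cultured 7 days with or without compound, with medium renewed on day 3. Cytopathicity was scored microscopically, in duplicate. Final DMSO was <2%, with DMSO-matched standard assays.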

[2] = half life required for 50% hydrolysis of compound to AZT upon incubation in NHS; type: ADME, organism-based; settings: human, NHS (human serum)
In short: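 Incubation at 37 °C in normal human serum. Samples were quenched with ice-cold methanol, centrifuged and filtered, then run on HPLC at 267 nm. t1/2 is the time to 50% hydrolysis to AZT.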

MT4 [3] = assay: Concentration required to inhibit the cytopathicity of HIV-1 strain IIIB by 50% in MT-4 cells (expressed in AZT equivalent); type: functional, cell-based; settings: Homo sapiens
In short: (§1)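 MT-4 cells in RPMI 1640 with 10% heat-inactivated FCS, 2 mM L-glutamine, 0.1% bicarbonate and 20 µg/mL gentamicin were infected with HIV-1 IIIB before compound was added. Inhibition of virus-induced cytopathicity was read 5 days after infection.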

Homo sapiens = species: Homo sapiens; assay: % Nucleoside derivatives released after 48 hr of hydrolysis at pH 7.2; type: functional
In short: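 Incubation at 37 °C for 48 h in normal human serum (pH 7.2). Aliquots were quenched in ice-cold methanol and centrifuged, and supernatants were filtered. HPLC used a 20–100% solvent B gradient over 20 min with detection at 267 nm. Percent of AZT and succinate-AZT released was calculated from peak areas.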

MT4 [4] = assay: Concentration required to cause 50% death of uninfected MT-4 cells (expressed in AZT equivalent); type: functional, Homo sapiens
In short: (§2)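 Uninfected MT-4 cells were exposed to compound. Growth was followed and viability measured by trypan blue exclusion, or as viability of mock-infected cells on day 5. CC50 is the concentration giving 50% cell death.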

MT4 [5] = assay: Concentration required to inhibit the cytopathicity of HIV-1 strain IIIB by 50% in MT-4 cells (expressed in k-carrageenan equivalent); type: functional, cell-based; settings: Homo sapiens; in short: as §1
MT4 [6] = assay: Concentration required to cause 50% death of uninfected MT-4 cells (expressed in k-carrageenan equivalent); type: functional, Homo sapiens; in short: as §2

Question: Which EC50 (MT4 [1]) does the source give for `Cc1cn([C@H]2C[C@H](N=[N+]=[N-])[C@@H](COC(=O)CCC(=O)O)O2)c(=O)[nH]c1=O` here?
Answer: The EC50 was 15 nM.

Question: What about the half-life [2] of the same compound?
Answer: The half-life was 25 h.

Question: And the EC50 (MT4 [3])?
Answer: The EC50 was 65 nM.

Question: What about the Release (Homo sapiens) of the same compound?
Answer: Its Release is 100%.

Question: What about the CC50 (MT4 [4]) of the same compound?
Answer: Its CC50 is > 50000 nM and 130000 nM.

Question: Which EC50 (MT4 [1]) does the source give for `Cc1cn([C@H]2C[C@H](N=[N+]=[N-])[C@@H](CO)O2)c(=O)[nH]c1=O` [ZIDOVUDINE] here?
Answer: The EC50 was 25 nM.

Question: What about the CC50 (MT4 [4]) of the same compound?
Answer: The CC50 was > 100000 nM and 42000 nM.

Question: For `CO[C@H]1O[C@@H]2CO[C@@H]([C@H]1O)[C@H]2O[C@@H]1O[C@H](CO)[C@H](OS(=O)(=O)[O-])[C@H](O[C@H]2O[C@@H]3CO[C@@H]([C@H]2O)[C@H]3O[C@@H]2O[C@H](COC(=O)CCC(=O)OC[C@H]3O[C@@H](n4cc(C)c(=O)[nH]c4=O)C[C@@H]3N=[N+]=[N-])[C@H](OS(=O)(=O)[O-])[C@H](O[C@H]3O[C@@H]4CO[C@@H]([C@H]3O)[C@H]4O[C@@H]3O[C@H](CO)[C@H](OS(=O)(=O)[O-])[C@@H](O[C@H]4O[C@@H]5CO[C@@H]([C@H]4O)[C@H]5O[C@@H]4O[C@H](CO)[C@H](OS(=O)(=O)[O-])[C@H](O[C@H]5O[C@@H]6CO[C@@H]([C@H]5O)[C@H]6O[C@@H]5O[C@H](COC(=O)CCC(=O)OC[C@H]6O[C@@H](n7cc(C)c(=O)[nH]c7=O)C[C@@H]6N=[N+]=[N-])[C@H](OS(=O)(=O)[O-])[C@H](O[C@H]6O[C@@H]7CO[C@@H]([C@H]6O)[C@H]7O[C@@H]6O[C@H](CO)[C@H](OS(=O)(=O)[O-])[C@@H](O[C@H]7O[C@@H]8CO[C@@H]([C@H]7O)[C@H]8O[C@@H]7O[C@H](CO)[C@H](OS(=O)(=O)[O-])[C@H](O[C@H]8O[C@@H]9CO[C@@H]([C@H]8O)[C@H]9O[C@@H]8O[C@H](COC(=O)CCC(=O)OC[C@H]9O[C@@H](n%10cc(C)c(=O)[nH]c%10=O)C[C@@H]9N=[N+]=[N-])[C@H](OS(=O)(=O)[O-])[C@H](O[C@H]9O[C@@H]%10CO[C@@H]([C@H]9O)[C@H]%10O[C@@H]9O[C@H](CO)[C@H](OS(=O)(=O)[O-])[C@H](C)[C@H]9O)[C@H]8O)[C@H]7O)[C@H]6O)[C@H]5O)[C@H]4O)[C@H]3O)[C@H]2O)[C@H]1O.[Na+].[Na+].[Na+].[Na+].[Na+].[Na+].[Na+].[Na+].[Na+]`, which EC50 (MT4 [5]) is on record?
Answer: The EC50 was 1.6 µg/mL.

Question: And the CC50 (MT4 [6])?
Answer: Its CC50 is 300 µg/mL.

Question: And the CC50 (MT4 [6]; Homo sapiens, MT4, read-out: CC50)?
Answer: The CC50 was 300 µg/mL.

Question: And the EC50 (MT4 [3])?
Answer: Its EC50 is 109 nM.

Question: What about the Release (Homo sapiens) of the same compound?
Answer: Its Release is 39%.
